Measured values reported in ChEMBL document CHEMBL1275282, “Synthesis, characterization, oxidative degradation, antibacterial activity and acetylcholinesterase/butyrylcholinesterase inhibitory effects of some new phosphorus(V) hydrazides” (Eur J Med Chem, 2010).

Legend:
Pseudomonas aeruginosa [1] = assay: Antibacterial activity against Pseudomonas aeruginosa at 10 mg/ml after 20-24 hrs by filter paper disc method.; assay type: functional; conditions: read-out: DIZ
Summary of the method: (§1)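 Filter paper disc diffusion on nutrient agar, with nutrient-agar cultures as inocula. 6.5 mm paper discs were saturated with test solutions at 5 or 10 mg ml-1, with chloramphenicol at the same levels as reference. Plates were incubated at 37 ± 1 °C for 20–24 h. The growth-inhibition zone diameter was measured, and three diameters were averaged per sample.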

Escherichia coli [2] = assay: Antibacterial activity against Escherichia coli at 5 mg/ml after 20-24 hrs by filter paper disc method.; assay type: functional; conditions: read-out: DIZ; summary of the method: as §1
Escherichia coli [3] = assay: Antibacterial activity against Escherichia coli at 10 mg/ml after 20-24 hrs by filter paper disc method; assay type: functional; conditions: read-out: DIZ; summary of the method: as §1
Klebsiella pneumoniae [4] = assay: Antibacterial activity against Klebsiella pneumoniae at 5 mg/ml after 20-24 hrs by filter paper disc method; assay type: functional; conditions: read-out: DIZ; summary of the method: as §1
Klebsiella pneumoniae [5] = assay: Antibacterial activity against Klebsiella pneumoniae at 10 mg/ml after 20-24 hrs by filter paper disc method; assay type: functional; conditions: read-out: DIZ; summary of the method: as §1
Bacillus cereus [6] = assay: Antibacterial activity against Bacillus cereus at 5 mg/ml after 20-24 hrs by filter paper disc method; assay type: functional; conditions: read-out: DIZ; summary of the method: as §1
Bacillus cereus [7] = assay: Antibacterial activity against Bacillus cereus at 10 mg/ml after 20-24 hrs by filter paper disc method; assay type: functional; conditions: read-out: DIZ; summary of the method: as §1
Bacillus subtilis [8] = assay: Antibacterial activity against Bacillus subtilis at 5 mg/ml after 20-24 hrs by filter paper disc method; assay type: functional; conditions: read-out: DIZ; summary of the method: as §1
Bacillus subtilis [9] = assay: Antibacterial activity against Bacillus subtilis at 10 mg/ml after 20-24 hrs by filter paper disc method; assay type: functional; conditions: read-out: DIZ; summary of the method: as §1
Staphylococcus aureus [10] = assay: Antibacterial activity against Staphylococcus aureus at 5 mg/ml after 20-24 hrs by filter paper disc method; assay type: functional; conditions: read-out: DIZ; summary of the method: as §1
Staphylococcus aureus [11] = assay: Antibacterial activity against Staphylococcus aureus at 10 mg/ml after 20-24 hrs by filter paper disc method; assay type: functional; conditions: read-out: DIZ; summary of the method: as §1
Acetylcholinesterase = Acetylcholinesterase (Homo sapiens, UniProt P22303); assay: Inhibition of human AChE by Ellman method
[12] = Lipophilicity, log P of the compound; assay type: physicochemical; conditions: octanol/water
Cholinesterase = Cholinesterase (Homo sapiens, UniProt P06276); assay: Inhibition of human BChE by Ellman method
Summary of the method: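 BChE activity was run as in the Ellman AChE format: thiocholine released from butyrylthiocholine was read with DTNB. Lyophilised enzyme was diluted in 100 mM phosphate buffer, pH 8. IC50 was taken from a plot of VI/V0 against log[I].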

Pseudomonas aeruginosa [13] = assay: Antibacterial activity against Pseudomonas aeruginosa at 5 mg/ml after 20-24 hrs by filter paper disc method.; assay type: functional; conditions: read-out: DIZ; summary of the method: as §1

Chain of Acetylcholinesterase (P22303 whole entry): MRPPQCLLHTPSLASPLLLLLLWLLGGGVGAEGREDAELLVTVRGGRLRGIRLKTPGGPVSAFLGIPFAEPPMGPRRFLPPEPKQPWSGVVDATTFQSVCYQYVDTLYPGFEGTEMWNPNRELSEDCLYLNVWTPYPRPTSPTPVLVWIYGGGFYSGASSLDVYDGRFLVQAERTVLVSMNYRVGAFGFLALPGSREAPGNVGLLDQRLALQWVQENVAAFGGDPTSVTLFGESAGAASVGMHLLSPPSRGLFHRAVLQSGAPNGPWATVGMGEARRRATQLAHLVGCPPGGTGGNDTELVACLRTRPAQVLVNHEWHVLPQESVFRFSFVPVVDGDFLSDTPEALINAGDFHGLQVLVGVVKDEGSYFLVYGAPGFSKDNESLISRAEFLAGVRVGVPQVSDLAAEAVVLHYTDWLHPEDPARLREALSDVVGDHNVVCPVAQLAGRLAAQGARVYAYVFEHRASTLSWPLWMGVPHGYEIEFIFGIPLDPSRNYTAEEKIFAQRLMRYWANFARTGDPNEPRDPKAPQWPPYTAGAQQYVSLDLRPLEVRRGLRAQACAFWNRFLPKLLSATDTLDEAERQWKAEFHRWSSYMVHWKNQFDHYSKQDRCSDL
Chain of Cholinesterase (P06276 whole entry): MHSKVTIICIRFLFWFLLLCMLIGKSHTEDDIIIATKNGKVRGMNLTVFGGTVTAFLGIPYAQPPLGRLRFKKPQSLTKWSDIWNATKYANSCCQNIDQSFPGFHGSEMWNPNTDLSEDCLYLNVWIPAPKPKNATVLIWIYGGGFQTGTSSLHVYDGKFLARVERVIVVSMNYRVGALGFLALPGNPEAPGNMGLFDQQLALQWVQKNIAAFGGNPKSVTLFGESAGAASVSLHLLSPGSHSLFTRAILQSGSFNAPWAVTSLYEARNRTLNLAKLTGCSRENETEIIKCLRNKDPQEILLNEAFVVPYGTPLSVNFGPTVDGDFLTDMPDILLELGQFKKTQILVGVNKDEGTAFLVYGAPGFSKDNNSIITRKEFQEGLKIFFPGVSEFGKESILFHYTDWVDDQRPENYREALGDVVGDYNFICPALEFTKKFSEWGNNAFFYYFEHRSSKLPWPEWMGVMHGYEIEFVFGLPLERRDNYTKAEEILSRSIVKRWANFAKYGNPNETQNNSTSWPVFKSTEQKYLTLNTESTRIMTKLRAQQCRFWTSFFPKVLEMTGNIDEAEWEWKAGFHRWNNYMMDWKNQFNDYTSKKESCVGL

SMILES | zone of inhibition at 10000 µg/mL (Pseudomonas aeruginosa [1]) [mm] | zone of inhibition at 5000 µg/mL (Escherichia coli [2]) [mm] | zone of inhibition at 10000 µg/mL (Escherichia coli [3]) [mm] | zone of inhibition at 5000 µg/mL (Klebsiella pneumoniae [4]) [mm] | zone of inhibition at 10000 µg/mL (Klebsiella pneumoniae [5]) [mm] | zone of inhibition at 5000 µg/mL (Bacillus cereus [6]) [mm] | zone of inhibition at 10000 µg/mL (Bacillus cereus [7]) [mm] | zone of inhibition at 5000 µg/mL (Bacillus subtilis [8]) [mm] | zone of inhibition at 10000 µg/mL (Bacillus subtilis [9]) [mm] | zone of inhibition at 5000 µg/mL (Staphylococcus aureus [10]) [mm] | zone of inhibition at 10000 µg/mL (Staphylococcus aureus [11]) [mm] | IC50 (Acetylcholinesterase) [µM] | logP [12] | IC50 (Cholinesterase) [µM] | zone of inhibition at 5000 µg/mL (Pseudomonas aeruginosa [13]) [mm]
O=C(N[C@H](CO)[C@H](O)c1ccc([N+](=O)[O-])cc1)C(Cl)Cl [CHLORAMPHENICOL] | 7 | 13 | 17 | 11 | 15 | 12 | 15 | 14 | 17 | 17 | 22 | – | – | – | –
Cc1ccc(OP(=O)(NN2CCOCC2)NN2CCOCC2)cc1 | – | 6 | 11 | 7 | 14 | – | – | 8 | 18 | 10 | 13 | – | – | – | –
O=C(NP(=O)(NN1CCCCC1)NN1CCCCC1)c1ccccc1 | – | – | – | – | – | – | – | 9 | 19 | – | 7 | 1950 | 1.35 | 430 | –
O=P(O)(NN1CCCCC1)Oc1ccccc1 | 10 | 7 | 11 | – | – | – | – | 7 | 15 | – | 8 | 5490 | 1.29 | 1580 | 5
O=P(NN1CCOCC1)(NN1CCOCC1)c1ccccc1 | – | – | – | – | – | – | – | – | – | – | – | – | -1.12 | 2450 | –
O=C(NP(=O)(NN1CCOCC1)NN1CCOCC1)c1ccccc1 | – | 6 | 11 | – | – | – | – | 7 | 13 | – | 8 | 18600 | -0.78 | 2140 | –
O=P(NN1CCCCC1)(NN1CCCCC1)Oc1ccccc1 | – | 7 | 15 | 5 | 15 | 5 | 14 | 6 | 13 | 11 | 17 | – | – | – | –
O=C(NP(=O)(NN1CCOCC1)NN1CCOCC1)c1ccc(Cl)cc1 | – | 6 | 13 | – | – | – | 8 | 5 | 12 | – | – | – | – | – | –
O=P(NN1CCOCC1)(NN1CCOCC1)Oc1ccccc1Cl | – | 7 | 10 | – | – | 7 | 10 | – | – | – | – | – | – | – | –
COc1ccc(C(=O)NP(=O)(NN2CCOCC2)NN2CCOCC2)cc1 | – | – | 7 | – | – | – | 7 | 7 | 13 | – | – | – | – | – | –
O=P(NN1CCOCC1)(NN1CCOCC1)Oc1ccccc1 | – | – | – | – | – | – | – | – | – | – | – | 9550 | -0.54 | 1620 | –
